Results on 28 compounds are retold here after ChEMBL document CHEMBL1155031, “Structure-activity relationships of 7-deaza-6-benzylthioinosine analogues as ligands of Toxoplasma gondii adenosine kinase” (J Med Chem, 2008).

Structures are written as SMILES. pIC50, pKi: −log10 of the molar value.

One data set has as its target T1, Adenosine kinase (Toxoplasma gondii, UniProt Q9TVW2).
T1 sequence (Q9TVW2 whole entry): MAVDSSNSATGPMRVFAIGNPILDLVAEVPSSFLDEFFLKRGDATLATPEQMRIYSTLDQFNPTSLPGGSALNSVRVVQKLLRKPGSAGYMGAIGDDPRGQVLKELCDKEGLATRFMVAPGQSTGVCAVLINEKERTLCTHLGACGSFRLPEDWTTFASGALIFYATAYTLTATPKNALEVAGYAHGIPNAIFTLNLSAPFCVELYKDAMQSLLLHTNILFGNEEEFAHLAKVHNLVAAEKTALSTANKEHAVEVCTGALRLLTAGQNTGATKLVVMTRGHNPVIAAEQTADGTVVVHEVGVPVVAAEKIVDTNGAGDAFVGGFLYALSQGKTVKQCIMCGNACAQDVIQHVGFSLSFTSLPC
Kind of data set: Binding affinity to purified Toxoplasma gondii adenosine kinase. An outline of the steps:
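Radiometric assay at 37 °C in 50 mM Tris-Cl pH 7.4 with 2.5 mM ATP, 5 mM MgCl₂, creatine phosphate/creatine kinase regeneration and 5 µM [8-¹⁴C]adenosine, plus varied inhibitor. Reaction stopped by boiling, then adenosine and AMP separated by TLC and quantified. Apparent Ki from Dixon plots (1/V vs [I]), taken as equal to apparent Km for alternative substrates. Mean ± SD, ≥2 experiments in triplicate.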

Data set [1] relates to Toxoplasma gondii. In words: Antitoxoplasma activity against wild type Toxoplasma gondii RH assessed as survival at 5 uM after 18 hrs by [5,6-[…]]uracil incorporation assay. It is filed as functional. In a few lines:
(§1)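 Human foreskin fibroblast monolayers (≤20 passages, RPMI 1640) seeded ~5×10⁵ cells/well, attached 24 h at 37 °C, 5% CO2. Infected with isolated tachyzoites at 1 parasite/cell in 3% FBS for 1 h, then washed. Compounds were dissolved in 50% ethanol and added at final 0, 5, 10, 25 or 50 µM with 10% FBS. Survival was read as radiolabeled uracil incorporation into TCA-precipitated nucleic acid versus untreated controls, at least in triplicate.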

A short description of data set [2]: Toxicity against human foreskin fibroblasts at 25 uM after 48 hrs by MTT method. It is filed as cell-based, Fibroblast. As to conditions: read-out: Survival. An outline of the steps: (§2)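 Uninfected human foreskin fibroblasts (≤20 passages, RPMI 1640) seeded ~10⁵ cells/well and attached ≥24 h at 37 °C, 5% CO2. Compound in medium added to final concentrations, then 48 h incubation. MTT was added for 4 h, formazan dissolved in DMSO and absorbance read at 540 nm. At least two independent experiments, each in triplicate.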

The test system of data set [3] is Toxoplasma gondii. In words: Antitoxoplasma activity against wild type Toxoplasma gondii RH assessed as survival after 18 hrs by [5,6-[…]]uracil incorporation assay. The class given is functional, organism-based.
Data set [4] relates to Toxoplasma gondii. In words: Antitoxoplasma activity against adenosine kinase deficient Toxoplasma gondii TgAK-3 assessed as survival at 50 uM after 18 hrs by [5,6-[…]]uracil incorporation assay. It is filed as functional. In a few lines:
as §1

In data set [5] the test system is Toxoplasma gondii. Kind of data set: Antitoxoplasma activity against adenosine kinase deficient Toxoplasma gondii TgAK-3 assessed as survival at 5 uM after 18 hrs by [5,6-[…]]uracil incorporation assay. It is filed as functional. An outline of the steps:
as §1

The test system of data set [6] is Toxoplasma gondii. In words: Antitoxoplasma activity against wild type Toxoplasma gondii RH assessed as survival at 50 uM after 18 hrs by [5,6-[…]]uracil incorporation assay. The class given is functional. An outline of the steps:
as §1

A short description of data set [7]: Toxicity against human foreskin fibroblasts at 5 uM after 48 hrs by MTT method. The class given is cell-based, Fibroblast. The note with it: read-out: Survival. In a few lines:
as §2

Data set [8] deals with Toxoplasma gondii. Kind of data set: Antitoxoplasma activity against wild type Toxoplasma gondii RH assessed as survival at 10 uM after 18 hrs by [5,6-[…]]uracil incorporation assay. It is filed as functional. An outline of the steps:
as §1

For data set [9], the system named is Toxoplasma gondii. Kind of data set: Antitoxoplasma activity against wild type Toxoplasma gondii RH assessed as survival at 25 uM after 18 hrs by [5,6-[…]]uracil incorporation assay. The class given is functional. An outline of the steps:
as §1

Data set [10] relates to Toxoplasma gondii. In words: Antitoxoplasma activity against adenosine kinase deficient Toxoplasma gondii TgAK-3 assessed as survival at 10 uM after 18 hrs by [5,6-[…]]uracil incorporation assay. The class given is functional. An outline of the steps:
as §1

Data set [11] can be described thus: Toxicity against human foreskin fibroblasts at 10 uM after 48 hrs by MTT method. The class given is cell-based, Fibroblast. The note with it: read-out: Survival. In a few lines:
as §2
(Tetrazolium assays rely on reduction of a dye to a coloured formazan, in cell work by metabolically active cells.)

Data set [12] concerns Toxoplasma gondii. Kind of data set: Antitoxoplasma activity against adenosine kinase deficient Toxoplasma gondii TgAK-3 assessed as survival at 25 uM after 18 hrs by [5,6-[…]]uracil incorporation assay. The class given is functional. An outline of the steps: as §1
Data set [13] in a line: Toxicity against human foreskin fibroblasts at 50 uM after 48 hrs by MTT method. The class given is cell-based, Fibroblast. The note with it: read-out: Survival. An outline of the steps: as §2

As for `OC[C@H]1O[C@@H](n2ccc3c(SCc4ccccc4)ncnc32)[C@H](O)[C@@H]1O`, on Adenosine kinase, the pKi – broadly, −log10 of the Ki, conventionally taken in molar units – was 4.55.
Turning to `OC[C@H]1O[C@@H](n2ccc3c(SCc4ccc(F)cc4)ncnc32)[C@H](O)[C@@H]1O`, the pKi on Adenosine kinase is 4.43.
Take `N#Cc1ccc(CSc2ncnc3c2ccn3[C@@H]2O[C@H](CO)[C@@H](O)[C@H]2O)cc1`: the results for the survival at 5 µM with Toxoplasma gondii [1] and with Toxoplasma gondii [5] were 52.5% and 98.4%, respectively. The viability at 48 h, 25 µM in data set [2] is 94.3%. Also, the pIC50 (as a rule, −log10 of the IC50, conventionally taken in molar units) with Toxoplasma gondii [3] was 5.28. For the same compound, the survival at 50 µM in the data set with Toxoplasma gondii [4] amounted to 100%; with Toxoplasma gondii [6], 0%. Also, the viability at 48 h, 5 µM in [7] was 100%. Besides, the survival at 10 µM in the data set on Toxoplasma gondii [8] was determined as 4%; in the data set on Toxoplasma gondii [10], 100%. Further, the survival at 25 µM with Toxoplasma gondii [9] worked out at 0%; in the data set on Toxoplasma gondii [12], 100%. On Adenosine kinase, this compound showed a pKi of 5.28. Also, in [11], the viability at 48 h, 10 µM was determined as 100%. The viability at 48 h, 50 µM in [13] worked out at 82.1%.
The compound `Cc1ccc(CSc2ncnc3c2ccn3[C@@H]2O[C@H](CO)[C@@H](O)[C@H]2O)cc1` had a pKi on Adenosine kinase of 4.72.
In the case of `COc1ccc(CSc2ncnc3c2ccn3[C@@H]2O[C@H](CO)[C@@H](O)[C@H]2O)cc1`, the survival at 5 µM in the data set on Toxoplasma gondii [1] was determined as 49.8%; with Toxoplasma gondii [5], 100%. In data set [2], the viability at 48 h, 25 µM turned out to be 100%. In addition, the pIC50 with Toxoplasma gondii [3] was 5.34. Also, the survival at 50 µM came out at 100% in the data set on Toxoplasma gondii [4] and 0% in the data set with Toxoplasma gondii [6]. Further, the viability at 48 h, 5 µM in [7] is 100%. Besides, the survival at 10 µM with Toxoplasma gondii [8] was 5%; with Toxoplasma gondii [10], 100%. The results for the survival at 25 µM in the data set with Toxoplasma gondii [9] and in the data set with Toxoplasma gondii [12] were 0% and 100%, respectively. The same compound had a negative-log Ki (pKi) at Adenosine kinase of 5.24. Moreover, the viability at 48 h, 10 µM in data set [11] worked out at 100%. For the same compound, the viability at 48 h, 50 µM in data set [13] came to 90.6%.
`OC[C@H]1O[C@@H](n2ccc3c(SCc4ccc(Cl)c(Cl)c4)ncnc32)[C@H](O)[C@@H]1O` gave a negative logarithm of the Ki (pKi) on Adenosine kinase of 4.54.
Consider `OC[C@H]1O[C@@H](n2ccc3c(SCc4ccc(F)cc4F)ncnc32)[C@H](O)[C@@H]1O`, for which, at Adenosine kinase, the pKi was 4.80.
Compound `Cc1ccccc1CSc1ncnc2c1ccn2[C@@H]1O[C@H](CO)[C@@H](O)[C@H]1O` gave a pKi on Adenosine kinase of 3.64.
On the same count and under the same terms, with `O=[N+]([O-])c1cccc(CSc2ncnc3c2ccn3[C@@H]2O[C@H](CO)[C@@H](O)[C@H]2O)c1` the figure was 4.35.
For `OC[C@H]1O[C@@H](n2ccc3c(SCc4c(F)cccc4Cl)ncnc32)[C@H](O)[C@@H]1O`, the pKi at Adenosine kinase is 5.14.
With `OC[C@H]1O[C@@H](n2ccc3c(SCc4cccc(C(F)(F)F)c4)ncnc32)[C@H](O)[C@@H]1O`, the pKi on Adenosine kinase is 4.66.
`OC[C@H]1O[C@@H](n2cc(I)c3c(SCc4ccccc4)ncnc32)[C@H](O)[C@@H]1O` had a pKi at Adenosine kinase of 4.08.
Still for that read-out and setting: with `OC[C@H]1O[C@@H](n2ccc3c(SCc4ccc(Cl)cc4)ncnc32)[C@H](O)[C@@H]1O` the figure was 4.96; with `O=[N+]([O-])c1ccc(CSc2ncnc3c2ccn3[C@@H]2O[C@H](CO)[C@@H](O)[C@H]2O)cc1`, 4.46.
`OC[C@H]1O[C@@H](n2ccc3c(SCc4ccc(Br)cc4)ncnc32)[C@H](O)[C@@H]1O` gave a pKi on Adenosine kinase of 3.60.
Compound `CC(C)(C)c1ccc(CSc2ncnc3c2ccn3[C@@H]2O[C@H](CO)[C@@H](O)[C@H]2O)cc1` had a negative logarithm of the Ki (pKi) at Adenosine kinase of 4.62.
Still for that read-out and setting: in the case of `OC[C@H]1O[C@@H](n2ccc3c(SCc4ccc(OC(F)(F)F)cc4)ncnc32)[C@H](O)[C@@H]1O` it was 4.46; in that of `OC[C@H]1O[C@@H](n2ccc3c(SCc4ccc(Cl)cc4Cl)ncnc32)[C@H](O)[C@@H]1O`, 4.59.
On to `OC[C@H]1O[C@@H](n2ccc3c(SCc4ccccc4F)ncnc32)[C@H](O)[C@@H]1O`, for which, on Adenosine kinase, the pKi is 4.23.
`OC[C@H]1O[C@@H](n2ccc3c(SCc4ccccc4Cl)ncnc32)[C@H](O)[C@@H]1O`: the negative logarithm of the Ki (pKi) at Adenosine kinase was 4.44.
As for `COC(=O)c1ccc(CSc2ncnc3c2ccn3[C@@H]2O[C@H](CO)[C@@H](O)[C@H]2O)cc1`, on Adenosine kinase, the negative-log Ki (pKi) was 5.15.
The same measure, in the same setting: in the case of `C=Cc1ccc(CSc2ncnc3c2ccn3[C@@H]2O[C@H](CO)[C@@H](O)[C@H]2O)cc1` it was 3.74.
Regarding `Cc1cccc(CSc2ncnc3c2ccn3[C@@H]2O[C@H](CO)[C@@H](O)[C@H]2O)c1`, the pKi on Adenosine kinase was 5.07.
The same measure, in the same setting: in the case of `OC[C@H]1O[C@@H](n2ccc3c(SCc4ccccc4Br)ncnc32)[C@H](O)[C@@H]1O` it was 3.97; in that of `OC[C@H]1O[C@@H](n2cnc3c(SCc4ccccc4)ncnc32)[C@H](O)[C@@H]1O` [6-BENZYLTHIOINOSINE], 4.42; in that of `Nc1ncnc2c1ncn2[C@@H]1O[C@H](CO)[C@@H](O)[C@H]1O` [ADENOSINE], 5.05.
In the case of `CCc1nc(N)nc(N)c1-c1ccc(Cl)cc1` [PYRIMETHAMINE], in the data set with Toxoplasma gondii [1], the survival at 5 µM turned out to be 55.6%. Further, in data set [2], the viability at 48 h, 25 µM was found to be 108%. Further, the pIC50 in the data set with Toxoplasma gondii [3] was 5.23. The survival at 50 µM in the data set with Toxoplasma gondii [6] was found to be 5.8%. Further, the viability at 48 h, 5 µM in data set [7] worked out at 101%. In addition, in the data set with Toxoplasma gondii [8], the survival at 10 µM was found to be 36.5%. Besides, the survival at 25 µM in the data set with Toxoplasma gondii [9] came out at 13.8%. In data set [11], the viability at 48 h, 10 µM came out at 100%. The viability at 48 h, 50 µM in data set [13] was 108%.
As for `Nc1ccc(S(=O)(=O)Nc2ncccn2)cc1` [SULFADIAZINE], in the data set on Toxoplasma gondii [1], the survival at 5 µM is 74.6%. In addition, the viability at 48 h, 25 µM in data set [2] turned out to be 99.8%. Also, the pIC50 with Toxoplasma gondii [3] was 4.39. Further, the survival at 50 µM in the data set on Toxoplasma gondii [6] was found to be 46.4%. For the same compound, in data set [7], the viability at 48 h, 5 µM was 98.2%. Moreover, in the data set on Toxoplasma gondii [8], the survival at 10 µM is 64.8%. Further, in the data set on Toxoplasma gondii [9], the survival at 25 µM was 59.8%. Moreover, the viability at 48 h, 10 µM in data set [11] is 99.8%. Further, in data set [13], the viability at 48 h, 50 µM amounted to 102%.
